Assay results from ChEMBL document CHEMBL3774363, “Potent Triazole Bisphosphonate Inhibitor of Geranylgeranyl Diphosphate Synthase” (ACS Med Chem Lett, 2015).
Activity calls are given as the source filed them. No cut-off for these calls is given here.

Legend:
[1] = target: T1, Geranylgeranyl pyrophosphate synthase (Homo sapiens, UniProt O95749); test: Inhibition of recombinant GGDPS (unknown origin) assessed as radiolabeled GGPP formation preincubated for 10 mins followed by addition of 10 uM FPP substrate and [14C]IPP for 30 mins by liquid scintillation counter analysis
T1 sequence (O95749 whole entry): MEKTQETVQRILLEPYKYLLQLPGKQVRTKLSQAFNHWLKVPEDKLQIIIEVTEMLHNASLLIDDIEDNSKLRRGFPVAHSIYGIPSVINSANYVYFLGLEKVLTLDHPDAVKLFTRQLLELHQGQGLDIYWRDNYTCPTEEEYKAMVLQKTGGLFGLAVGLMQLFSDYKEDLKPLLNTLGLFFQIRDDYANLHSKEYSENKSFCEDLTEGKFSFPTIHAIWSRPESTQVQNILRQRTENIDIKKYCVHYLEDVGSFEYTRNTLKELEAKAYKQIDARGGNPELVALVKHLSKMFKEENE

[2] = target: T2, Farnesyl pyrophosphate synthase (Homo sapiens, UniProt P14324); test: Inhibition of recombinant FDPS (unknown origin) assessed as radiolabeled FPP formation preincubated for 10 mins followed by addition of 10 uM GPP substrate and [14C]IPP for 30 mins by liquid scintillation counter analysis
T2 sequence (P14324 whole entry): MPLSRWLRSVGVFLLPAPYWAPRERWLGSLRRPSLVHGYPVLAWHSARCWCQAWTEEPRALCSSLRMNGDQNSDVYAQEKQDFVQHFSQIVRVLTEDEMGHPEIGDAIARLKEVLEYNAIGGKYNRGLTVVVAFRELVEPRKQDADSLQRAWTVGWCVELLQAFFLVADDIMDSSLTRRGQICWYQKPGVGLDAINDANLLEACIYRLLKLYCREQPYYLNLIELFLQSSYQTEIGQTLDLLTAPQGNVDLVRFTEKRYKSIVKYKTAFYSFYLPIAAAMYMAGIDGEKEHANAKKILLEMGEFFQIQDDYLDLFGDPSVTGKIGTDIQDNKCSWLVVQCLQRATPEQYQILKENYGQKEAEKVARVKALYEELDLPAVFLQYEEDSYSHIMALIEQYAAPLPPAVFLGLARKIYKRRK

Homo sapiens = species on record: Homo sapiens; test: Selectivity index, ratio of IC50 for FDPS (unknown origin) to IC50 for GGDPS (unknown origin)
[3] = target: T3, Geranylgeranyl pyrophosphate synthase (Homo sapiens) (UniProt O95749); test: Inhibition of GGDPS in human RPMI8226 cells assessed as disruption of Rap1a geranylation after 48 hrs by immunoblot analysis; assay type: cell-based; conditions: RPMI-8226
T3 sequence (whole entry): T1 sequence (O95749 whole entry)
Outline: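 RPMI-8226 human myeloma cells incubated 48 h with or without compound, with lovastatin (10 μM) as positive control. Cells were lysed in RIPA buffer and immunoblotted with an antibody that detects only unmodified Rap1a, with β-tubulin as loading control. The value is the lowest concentration at which disruption was seen; blots are representative of two independent studies.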

[4] = Cytotoxicity against human RPMI8226 after 48 hrs by MTT assay; assay type: functional; conditions: RPMI-8226, 48 h
[5] = target: T3, Geranylgeranyl pyrophosphate synthase (Homo sapiens); test: Inhibition of GGDPS in human RPMI8226 cells assessed as disruption of Rap1a geranylation at 50 nM after 48 hrs by immunoblot analysis; conditions: RPMI-8226

SMILES	IC50 [1] [nM]	IC50 [2] [nM]	Ratio IC50 (Homo sapiens)	Activity [3] [µM]	EC50 [4] [nM]	inhibition [5]
CC(C)=CCCn1cc(CC(P(=O)(O)O)P(=O)(O)O)nn1	430	6600	15	5	15000	–
CC(C)=CCC/C(C)=C/CC(Cc1cn(CCC=C(C)C)nn1)(P(=O)(O)O)P(=O)(O)O	380	13000	34	0.5	1000	–
CC(C)=CCC/C(C)=C/CCn1cc(CC(P(=O)(O)O)P(=O)(O)O)nn1	45	28000	620	0.05	190	Active
